According to ChEMBL document CHEMBL1148955, “Chemical constituents from the Colombian medicinal plant Maytenus laevis” (2004):
Calls of active or inactive are those of the source. The calls are words filed in the database; no cut-off is given here.

Tests used:
PBMC [1] = assay: Induction of IL6 production in human PBMC at 10 ug/ml after 48 hrs by ELISA; format: functional
In short: (§1)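 PBMCs were isolated from heparinized venous blood by Ficoll-Hypaque density gradient centrifugation. Cells were cultured at 1 × 10^6/mL in RPMI 1640 with 10% fetal calf serum, with or without compound at 1 or 10 µg/mL, for 48 h at 37 °C. Cytokines in the culture supernatants were measured by commercial ELISA kits.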

PBMC [2] = assay: Induction of TNFalpha production in human PBMC at 10 ug/ml after 48 hrs by ELISA; format: functional; in short: as §1
PBMC [3] = assay: Induction of IL12 production in human PBMC at 10 ug/ml after 48 hrs by ELISA; format: functional; in short: as §1
PBMC [4] = assay: Induction of IL4 production in human PBMC at 1 ug/ml after 48 hrs by ELISA; format: functional, cell-based; in short: as §1
PBMC [5] = assay: Induction of IFN-gamma production in human PBMC at 10 ug/ml after 48 hrs by ELISA; format: functional, cell-based; in short: as §1
PBMC [6] = assay: Induction of IL10 production in human PBMC at 1 ug/ml after 48 hrs by ELISA; format: functional, cell-based; in short: as §1
PBMC [7] = assay: Induction of IL6 production in human PBMC at 1 ug/ml after 48 hrs by ELISA; format: functional; in short: as §1
PBMC [8] = assay: Induction of IFN-gamma production in human PBMC at 1 ug/ml after 48 hrs by ELISA; format: functional, cell-based; in short: as §1
PBMC [9] = assay: Induction of IL4 production in human PBMC at 10 ug/ml after 48 hrs by ELISA; format: functional, cell-based; in short: as §1
PBMC [10] = assay: Induction of IL12 production in human PBMC at 1 ug/ml after 48 hrs by ELISA; format: functional; in short: as §1
PBMC [11] = assay: Induction of TNFalpha production in human PBMC at 1 ug/ml after 48 hrs by ELISA; format: functional; in short: as §1
PBMC [12] = assay: Induction of IL10 production in human PBMC at 10 ug/ml after 48 hrs by ELISA; format: functional, cell-based; in short: as §1

Row | Structure (SMILES) | Activity (PBMC [1]) | Activity (PBMC [2]) | Activity (PBMC [3]) | Activity (PBMC [4]) | Activity (PBMC [5]) | Activity (PBMC [6]) | Activity (PBMC [7]) | Activity (PBMC [8]) | Activity (PBMC [9]) | Activity (PBMC [10]) | Activity (PBMC [11]) | Activity (PBMC [12])
1 | COc1c(O)cc(-c2oc3cc(O)cc(O)c3c(=O)c2O)cc1O [MEARNSETIN] | 203.4 pg/mL | <7.8 pg/mL | <7.8 pg/mL | inactive | inactive | inactive | 783.6 pg/mL | inactive | inactive | 14.3 pg/mL | 31.3 pg/mL | inactive
2 | C[C@H]1[C@H](C)CC[C@]2(CO)CC[C@]3(C)C(=CC[C@@H]4[C@@]5(C)CC[C@H](OC(=O)/C=C/c6ccc(O)c(O)c6)C(C)(C)[C@@H]5CC[C@]43C)[C@H]12 | 607.1 pg/mL | 27.9 pg/mL | <7.8 pg/mL | inactive | inactive | inactive | 28.5 pg/mL | inactive | inactive | <7.8 pg/mL | <7.8 pg/mL | inactive
3 | C[C@H]1C(=O)CC[C@@H]2[C@]1(C)CC[C@H]1[C@@]2(C)CC[C@@]2(C)[C@@H]3CC(C)(C)CC[C@]3(CO)CC[C@]12C [CANOPHYLLOL] | 2579.2 pg/mL | 322.9 pg/mL | 104.3 pg/mL | inactive | inactive | inactive | 2579.3 pg/mL | inactive | inactive | 47.3 pg/mL | 132.5 pg/mL | inactive
4 | CC1(C)[C@@H](O)CC[C@]2(C)[C@H]3CC=C4[C@H]5C[C@](C)(C(=O)O)CC[C@]5(C)CC[C@@]4(C)[C@]3(C)CC[C@@H]12 [EPIKATONIC ACID] | 22.9 pg/mL | <7.8 pg/mL | <7.8 pg/mL | inactive | inactive | inactive | 16.2 pg/mL | inactive | inactive | <7.8 pg/mL | <7.8 pg/mL | inactive
5 | CC1(C)[C@@H](O)CC[C@]2(C)[C@H]3CC=C4[C@@H]5C[C@@]6(C)C[C@H](OC6=O)[C@]5(C)CC[C@@]4(C)[C@]3(C)CC[C@@H]12 [3-EPIABRUSLACTONE A] | 308.4 pg/mL | <7.8 pg/mL | <7.8 pg/mL | inactive | inactive | inactive | <7.8 pg/mL | inactive | inactive | <7.8 pg/mL | <7.8 pg/mL | inactive
6 | CC(=O)OC[C@]12[C@H](OC(C)=O)[C@H](OC(C)=O)[C@@H]3[C@@H](OC(C)=O)[C@@]14O[C@@]3(C)COC(=O)c1cccnc1C(C)C(C)C(=O)O[C@@H]([C@H](OC(C)=O)[C@@H]2OC(=O)c1ccccc1)[C@]4(C)O (some centres undefined) [MAYTEINE] | 1576.2 pg/mL | 24.6 pg/mL | 14.7 pg/mL | inactive | inactive | inactive | 1245.2 pg/mL | inactive | inactive | 14.3 pg/mL | 22 pg/mL | inactive
7 | COc1ccc([C@H]2Oc3cc(O)cc(O)c3C[C@H]2O)cc1OC | 198.6 pg/mL | <7.8 pg/mL | <7.8 pg/mL | inactive | inactive | inactive | 473.4 pg/mL | inactive | inactive | <7.8 pg/mL | <7.8 pg/mL | inactive
8 | COc1cc(C(=O)O[C@@H]2C[C@](C)(O)[C@H]3[C@H](O[C@@H]4O[C@H](CO)[C@@H](O)[C@H](O)[C@H]4O)OC=C[C@H]32)ccc1O | <7.8 pg/mL | <7.8 pg/mL | <7.8 pg/mL | inactive | inactive | inactive | <7.8 pg/mL | inactive | inactive | <7.8 pg/mL | <7.8 pg/mL | inactive
9 | CC(=O)OC[C@]12[C@H](OC(C)=O)[C@H](OC(C)=O)[C@@H]3[C@@H](OC(=O)c4ccccc4)[C@@]14O[C@@]3(C)COC(=O)c1cccnc1C(C)C(C)C(=O)O[C@@H]([C@H](OC(C)=O)[C@@H]2OC(=O)c1ccccc1)[C@]4(C)O (some centres undefined) | 260.8 pg/mL | <7.8 pg/mL | <7.8 pg/mL | inactive | inactive | inactive | 463 pg/mL | inactive | inactive | 17.3 pg/mL | 26.7 pg/mL | inactive
10 | CC(=O)O[C@@H]1[C@@H]2[C@@H](OC(C)=O)[C@@]34O[C@@]2(C)COC(=O)c2cccnc2C(C)C(C)C(=O)O[C@@H]([C@H](O)[C@H](OC(C)=O)[C@@]3(COC(=O)c2ccccc2)[C@@H]1OC(C)=O)[C@]4(C)O (some centres undefined) | 110.1 pg/mL | <7.8 pg/mL | <7.8 pg/mL | inactive | inactive | inactive | 136.1 pg/mL | inactive | inactive | <7.8 pg/mL | <7.8 pg/mL | inactive
11 | C[C@@H]1[C@@]23CC[C@H]4[C@@](C)(CC[C@@]5(C)[C@@H]6C[C@](C)(C(=O)O)CC[C@]6(C)CC[C@]45C)[C@@H]2CC[C@@]1(O)OC3 [SALASPERMIC ACID] | 109.6 pg/mL | <7.8 pg/mL | <7.8 pg/mL | inactive | inactive | inactive | 857.3 pg/mL | inactive | inactive | 21.6 pg/mL | 54.5 pg/mL | inactive
12 | CC1(C)C(=O)CC[C@]2(C)[C@H]3CC=C4[C@@H]5C[C@]6(C)C[C@@H](OC6=O)[C@]5(C)CC[C@@]4(C)[C@]3(C)CC[C@@H]12 [WILFORLIDE B] | 451.1 pg/mL | <7.8 pg/mL | <7.8 pg/mL | inactive | inactive | inactive | 1477.6 pg/mL | inactive | inactive | <7.8 pg/mL | <7.8 pg/mL | inactive
